For two compounds, Activity results are on record in ChEMBL document CHEMBL5331142, “Novel 1,4-Dihydropyridines as Specific Binders and Activators of SIRT3 Impair Cell Viability and Clonogenicity and Downregulate Hypoxia-Induced Targets in Cancer Cells” (J Med Chem, 2023).

Calls of active or inactive are those of the source. The calls are words filed in the database; no cut-off is given here.

Test [1] concerns the target T1, NAD-dependent protein deacetylase sirtuin-3, mitochondrial (Homo sapiens) (UniProt Q9NTG7).
T1 sequence (whole entry): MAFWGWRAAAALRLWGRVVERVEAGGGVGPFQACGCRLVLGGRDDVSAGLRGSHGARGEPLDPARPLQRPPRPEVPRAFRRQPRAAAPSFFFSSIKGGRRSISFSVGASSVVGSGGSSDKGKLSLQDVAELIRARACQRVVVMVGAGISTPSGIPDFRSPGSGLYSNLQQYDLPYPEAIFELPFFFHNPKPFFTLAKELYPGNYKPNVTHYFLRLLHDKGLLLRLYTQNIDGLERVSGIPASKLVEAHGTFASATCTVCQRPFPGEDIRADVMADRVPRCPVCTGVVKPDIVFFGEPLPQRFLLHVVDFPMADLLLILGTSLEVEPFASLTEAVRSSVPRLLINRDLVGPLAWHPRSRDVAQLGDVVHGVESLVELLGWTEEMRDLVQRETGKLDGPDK
Briefly: Activation of N-terminal his-tagged human SIRT3 (114 to 380 residues) deacylation activity expressed in Escherichia coli at 10 uM using ACS2-acK642 as substrate in presence of NAD+ by NADH oxidation-coupled enzymatic assay. The note with it: filed as activator. In a few lines:
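Coupled PncA/GDH deacylation assay following NADPH oxidation to NADP+. 1.5 μM sirtuin, 50 μM substrate peptide, 100 μM NAD+, compound at 10 μM, 5% final DMSO. Isoform-specific physiological substrates: p53-acK381 (SIRT1), […] (SIRT2), ACS2-acK642 (SIRT3), CPS1-succK537 (SIRT5). Sirtuins expressed in E. coli, Ni-NTA purified, tag cleaved, then size-exclusion chromatography.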

In test [2] the target is T1, NAD-dependent protein deacetylase sirtuin-3, mitochondrial (Homo sapiens). Description: Activation of N-terminal his-tagged human SIRT3 (114 to 380 residues) deacylation activity expressed in Escherichia coli at 100 uM using ACS2-acK642 as substrate in presence of NAD+ by NADH oxidation-coupled enzymatic assay. The note with it: filed as activator. In a few lines: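 Coupled PncA/GDH deacylation assay following NADPH oxidation to NADP+. 1.5 μM SIRT3 (E. coli-expressed, tag removed) with 50 μM ACS2-acK642 peptide and 100 μM NAD+, compound at 100 μM, 5% final DMSO.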

Test [3] has the same target. Briefly: Activation of human SIRT3 overexpressing in human MDA-MB-231 cells assessed as increase in GDH activity at 50 uM incubated for 4 hrs by absorbance assay. The format is cell-based. The note with it: filed as activator. Put shortly: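 MDA-MB-231 cells exposed 4 h to 50 μM compound. 10^6 cells lysed in GDH assay buffer for 10 min on ice. Supernatant mixed with developer and glutamate, incubated 3 min at 37 °C, absorbance read at 450 nm with buffer blank subtracted. SIRT3-overexpressing MDA-MB-231 cells served as reference.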

Test [4] has as its system CAL-62. Description: Anticancer activity against human CAL-62 cells assessed as reduction in cell viability at 50 uM incubated for 24 to 48 hrs under normoxia condition by trypan blue exclusion assay. The format is functional, cell-based. The note with it: time 24-48 hrs, TDE = time-dependent effect. In a few lines: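 CAL-62 cells in RPMI 1640 with 10% FBS, treated with 50 μM compound (DMSO) for 24 and 48 h. Hypoxia induced with 200 μM CoCl2, kept in the medium during treatment. Viable cells counted by 0.4% trypan blue staining on a hemocytometer.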

The test system of test [5] is MDA-MB-231. Description: Downregulation of MMP9 gene expression in human MDA-MB-231 cells at 50 uM incubated for 48 hrs by qRT-PCR analysis. The format is functional, cell-based. Put shortly:
(§1)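 MDA-MB-231 cells treated with 50 μM compound for 48 h under normoxia, DMSO vehicle control. qRT-PCR quantified by the 2(−ΔCt) method as fold of control, mean ± SEM. Three independent experiments.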

The subject of test [6] is CAL-62. Description: Downregulation of EPAS-1 expression in human CAL-62 cells at 50 uM incubated for 48 hrs under hypoxia condition by Western blot analysis. It counts as functional, cell-based. In a few lines: (§2)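 CAL-62 or MDA-MB-231 cells made hypoxic with 200 μM CoCl2 for 24 h, then treated with 50 μM compound for 48 h with CoCl2 retained. Lysates (15 or 50 μg protein) immunoblotted for HIF-1α, EPAS-1 or CA-IX with ACTB, ECL detection. 3-TYP (1 μM) as control.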

Test [7] has as its system MDA-MB-231. Description: Downregulation of HIF1alpha expression in human MDA-MB-231 cells at 50 uM incubated for 48 hrs under hypoxia condition by Western blot analysis. It counts as functional, cell-based. In a few lines: as §2
Test [8] has as its system MDA-MB-231. Briefly: Downregulation of EPAS-1 expression in human MDA-MB-231 cells at 50 uM incubated for 48 hrs under hypoxia condition by Western blot analysis. It counts as functional, cell-based. In a few lines: as §2
Test [9] relates to MDA-MB-231. Briefly: Downregulation of SNAIL gene expression in human MDA-MB-231 cells at 50 uM incubated for 48 hrs by qRT-PCR analysis. The format is functional, cell-based. In a few lines:
as §1

Test [10] has as its system MDA-MB-231. Description: Downregulation of COL1A2 gene expression in human MDA-MB-231 cells at 50 uM incubated for 48 hrs by qRT-PCR analysis. It counts as functional, cell-based. Put shortly: as §1
Test [11] relates to MDA-MB-231. Briefly: Downregulation of MMP2 gene expression in human MDA-MB-231 cells at 50 uM incubated for 48 hrs by qRT-PCR analysis. It counts as functional, cell-based. In a few lines: as §1
Test [12] concerns MDA-MB-231. Description: Downregulation of SNAIL gene expression in human MDA-MB-231 cells at 50 uM incubated for 48 hrs under hypoxia condition by qRT-PCR analysis. It counts as functional, cell-based. Put shortly:
(§3)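 MDA-MB-231 cells pretreated with 200 μM CoCl2 to induce hypoxia, then exposed to 50 μM compound for 48 h with CoCl2 maintained. qRT-PCR by the 2(−ΔCt) method vs DMSO control, mean ± SEM. Four independent experiments.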

Test [13] deals with MDA-MB-231. Description: Downregulation of ZEB1 gene expression in human MDA-MB-231 cells at 50 uM incubated for 48 hrs under hypoxia condition by qRT-PCR analysis. The format is functional, cell-based. In a few lines: as §3
Test [14] deals with MDA-MB-231. Description: Downregulation of COLLAGEN gene expression in human MDA-MB-231 cells at 50 uM incubated for 48 hrs under hypoxia condition by qRT-PCR analysis. The format is functional, cell-based. Put shortly: as §3
Test [15] relates to MDA-MB-231. Briefly: Downregulation of SLUG gene expression in human MDA-MB-231 cells at 50 uM incubated for 48 hrs under hypoxia condition by qRT-PCR analysis. It counts as functional, cell-based. Put shortly:
as §3

Test [16] deals with T2, NAD-dependent protein deacetylase sirtuin-2 (Homo sapiens) (UniProt Q8IXJ6).
T2 sequence (whole entry): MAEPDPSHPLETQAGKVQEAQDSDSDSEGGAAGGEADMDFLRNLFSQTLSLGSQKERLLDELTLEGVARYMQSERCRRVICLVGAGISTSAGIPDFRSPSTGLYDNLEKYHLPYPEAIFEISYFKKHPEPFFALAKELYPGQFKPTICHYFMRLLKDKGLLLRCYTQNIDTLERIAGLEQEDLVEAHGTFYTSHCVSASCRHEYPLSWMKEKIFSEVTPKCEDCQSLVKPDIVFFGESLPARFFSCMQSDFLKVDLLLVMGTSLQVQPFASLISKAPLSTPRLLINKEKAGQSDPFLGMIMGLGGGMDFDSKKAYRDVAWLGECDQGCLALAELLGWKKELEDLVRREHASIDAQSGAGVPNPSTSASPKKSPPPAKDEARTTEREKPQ
Description: Activation of N-terminal his-tagged human SIRT2 (43 to 356 residues) expressed in Escherichia coli at 10 uM using p53-acK381 as substrate in presence of NAD+ by NADH oxidation-coupled enzymatic assay.

For the compound `CCOC(=O)C1=CN(C(=O)c2cc(OC)cc(OC)c2)C=C(C(=O)OCC)C1c1ccccc1`, the Activity is 149% in [1], 178% in test [2] and “Tde” with CAL-62 [4]. The outcome (in test [3]; in the test on MDA-MB-231 [5]; with CAL-62 [6]; in the test on MDA-MB-231 [7]; in the test with MDA-MB-231 [8]; in the test on MDA-MB-231 [9]) was Active. For the same compound, the result in the test on MDA-MB-231 [10], in the test with MDA-MB-231 [11], in the test on MDA-MB-231 [12], in the test on MDA-MB-231 [13], in the test on MDA-MB-231 [14] and in the test on MDA-MB-231 [15] was Active. The outcome in [16] was inactive.

Regarding `CCOC(=O)C1=CN(C(=O)c2ccc(OC)c(OC)c2)C=C(C(=O)OCC)C1c1ccccc1`, the results for the Activity (in test [1]; in test [2]; with CAL-62 [4]) were 158%, 387% and “Tde”, respectively. The outcome (in test [3]; with MDA-MB-231 [5]; in the test with CAL-62 [6]; in the test on MDA-MB-231 [7]; with MDA-MB-231 [8]; in the test with MDA-MB-231 [9]) was Active. The result in the test on MDA-MB-231 [10], in the test with MDA-MB-231 [11], with MDA-MB-231 [12], with MDA-MB-231 [13], in the test on MDA-MB-231 [14] and with MDA-MB-231 [15] was Active. Moreover, the outcome in test [16] was inactive.
